This passage reports IC50 results from ChEMBL document CHEMBL1649356, “Triterpenoids from Aglaia abbreviata and their cytotoxic activities” (J Nat Prod, 2010).

What all share (format): functional, cell-based
In one experiment the test system is MCF7. Nature of the experiment: Cytotoxicity against human MCF7 cells after 48 hrs by MTT assay. To be noted: MCF7, 48 h. The gist of the method:
(§1)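 Cells grown in RPMI-1640 or DMEM with 10% FBS, 5% CO2, 37 °C. Adherent cells seeded and allowed 12 h to attach before compound addition; suspension cells seeded just before addition; initial density 1 × 10^5 cells/mL. Compound at 0.1, 1, 10, 100, 500 µM, triplicate, 48 h; doxorubicin positive control. Viability by MTT; IC50 by Reed and Muench method.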
A general note: Tetrazolium assays rely on reduction of a dye to a coloured formazan, in cell work by metabolically active cells.

Experiment [1] is described as follows: Cytotoxicity against human MCF7/ADR cells after 48 hrs by MTT assay. To be noted: NCI/ADR-RES. An outline of the steps: as §1
Another experiment deals with K562. Briefly: Cytotoxicity against human K562 cells after 48 hrs by MTT assay. Conditions: K562, 48 h. An outline of the steps:
as §1

The subject of a further experiment is SMMC-7721. Nature of the experiment: Cytotoxicity against human SMMC7721 cells after 48 hrs by MTT assay. Conditions: SMMC-7721, 48 h. The gist of the method:
as §1

Experiment [2] can be described thus: Cytotoxicity against human KB/VCR cells after 48 hrs by MTT assay. An outline of the steps: as §1
In another experiment the test system is KB. Nature of the experiment: Cytotoxicity against human KB cells after 48 hrs by MTT assay. The gist of the method: as §1

In the case of `CC1(C)C(=O)CC[C@]2(C)[C@H]3CC[C@@H]4[C@@H]([C@]5(C)C=CC(=O)O5)CC[C@@]4(C)[C@]3(C)CC[C@@H]12` [AGLAIABBREVIATIN A], the IC50 (in the experiment with MCF7; in experiment [1]; in the experiment on K562; in the experiment on SMMC-7721; in experiment [2]; in the experiment with KB) was more than 10000 nM throughout.
`CC(=O)O[C@@H]1CC[C@]2(C)[C@H]3CC[C@@H]4[C@@H]([C@]5(C)C=CC(=O)O5)CC[C@@]4(C)[C@]3(C)CC[C@H]2C1(C)C` [AGLAIABBREVIATIN B]: the 50% inhibitory concentration (IC50) (in the experiment on MCF7; in experiment [1]; in the experiment on K562; in the experiment on SMMC-7721; in experiment [2]; in the experiment with KB) was more than 10000 nM in each case.
Take `CC(=O)[C@H]1CC[C@]2(C)[C@@H]1CC[C@@H]1[C@@]3(C)CC[C@@H](O)C(C)(C)[C@@H]3CC[C@]12C` [AGLAIABBREVIATIN C]: the IC50 (commonly the point on the concentration scale where inhibition reaches its midpoint) was more than 10000 nM in the experiment with MCF7; more than 10000 nM in experiment [1]; more than 10000 nM in the experiment with K562; more than 10000 nM in the experiment with SMMC-7721; 1100 nM in experiment [2]; more than 10000 nM with KB.
In the case of `CC1(C)C=CC[C@@](C)([C@H]2CC[C@]3(C)[C@@H]2CC[C@@H]2[C@@]4(C)CCC(=O)C(C)(C)[C@@H]4CC[C@]23C)O1` [AGLAIABBREVIATIN D], the IC50 with MCF7 is more than 10000 nM; in experiment [1], more than 10000 nM; in the experiment on K562 it was 1200 nM; in the experiment on SMMC-7721, 2100 nM; in experiment [2], 960 nM; in the experiment with KB it was 1200 nM.
Take `C=C(C/C=C/C(C)(C)O)[C@H]1CC[C@]2(C)[C@@H]1CC[C@@H]1[C@@]3(C)CCC(=O)C(C)(C)[C@@H]3CC[C@]12C` [AGLAIABBREVIATIN E]: the IC50 with MCF7 is more than 10000 nM; in experiment [1], more than 10000 nM; in the experiment with K562, 1800 nM; in the experiment on SMMC-7721, 4200 nM; in experiment [2], 830 nM; with KB it was 2700 nM.
`CC(=O)O[C@@H]1CC[C@]2(C)[C@H]3CC[C@@H]4[C@@H]([C@@](C)(O)CCCC(C)(C)OO)CC[C@@]4(C)[C@]3(C)CC[C@H]2C1(C)C` [AGLAIABBREVIATIN F]: the 50% inhibitory concentration (IC50) in the experiment with MCF7 was more than 10000 nM; in experiment [1] it was 5500 nM; with K562, 460 nM; in the experiment with SMMC-7721, 1400 nM; in experiment [2], 310 nM; with KB, 600 nM.
In the case of `COc1cccc2c1C(=O)c1c(O)c3c(c(O)c1C2=O)C[C@@](O)(C(=O)CO)C[C@@H]3O[C@H]1C[C@H](N)[C@H](O)[C@H](C)O1` [DOXORUBICIN], the IC50 was 540 nM with MCF7; more than 10000 nM in experiment [1]; 170 nM in the experiment with K562; 370 nM in the experiment on SMMC-7721; 450 nM in experiment [2]; 12 nM in the experiment with KB.
